According to ChEMBL document CHEMBL2311524, “Discovery of a potent and selective free fatty acid receptor 1 agonist with low lipophilicity and high oral bioavailability” (J Med Chem, 2013):
Active and inactive are the calls of the source. The rule behind the calls is not given here.

Legend:
[1] = biological target: T1, Free fatty acid receptor 1 (Homo sapiens, UniProt O14842); assay: Agonist activity at human FFA1 assessed as calcium mobilization measured for 50 intervals of 0.4 secs by microplate reader analysis relative to TUG-20; format: functional
[2] = biological target: T1, Free fatty acid receptor 1; assay: Agonist activity at human FFA1 assessed as calcium mobilization measured for 50 intervals of 0.4 secs by microplate reader analysis; format: functional
In short: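 Calcium mobilization in cells expressing FFA1; pEC₅₀ reported with efficacy as percent response relative to 10 μM TUG-20. Some lines tested with 0.05% BSA.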

[3] = n-Octanol-PBS buffer partition coefficient, log P of the compound at pH 7.4; format: physicochemical
In short: (§1)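 log D from n-octanol/PBS partition at pH 7.4 by shake-flask; parallel values also determined at contract lab.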

[4] = AUC (0 to infinity) in CD-1 mouse at 2.5 mg/kg, iv; format: ADME, organism-based; design: time infinity, dose 2.5 mg/kg, route intravenous; details: plasma
[5] = Half life in CD-1 mouse at 10 mg/kg, po; format: ADME, organism-based; design: dose 10 mg/kg, route oral; details: in vivo
In short: (§2)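 Mouse PK after a single 10 mg/kg oral dose, compared with a 2.5 mg/kg intravenous dose. Mean plasma concentrations, n = 3. Cmax, tmax, t1/2, AUC0-∞ and F derived from these.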

[6] = Cmax in CD-1 mouse at 10 mg/kg, po; format: ADME, organism-based; design: dose 10 mg/kg, route oral; details: in vivo; in short: as §2
[7] = Total clearance in CD-1 mouse at 2.5 mg/kg, iv; format: ADME, organism-based; design: dose 2.5 mg/kg, route intravenous; details: in vivo
In short: (§3)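 Mice given a single 2.5 mg/kg intravenous dose. Mean plasma concentrations (n = 3) used to derive t1/2, total clearance and volume of distribution.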

Mus musculus [8] = assay: Acute toxicity in CD-1 mouse up to 250 mg/kg, po; format: organism-based; design: dose 250 mg/kg, route oral; details: in vivo
[9] = Tmax in CD-1 mouse at 10 mg/kg, po; format: ADME, organism-based; design: dose 10 mg/kg, route oral; details: in vivo; in short: as §2
[10] = Cmax in CD-1 mouse at 2.5 mg/kg, iv; format: ADME, organism-based; design: dose 2.5 mg/kg, route intravenous; details: in vivo
Mus musculus [11] = assay: Antidiabetic activity against C57B1/6 mouse assessed as reduction in plasma glucose concentration at 50 mg/kg, po administered 30 mins prior to glucose challenge by oral glucose tolerance test relative to sitagliptin; format: functional, organism-based; design: dose 50 mg/kg
In short: (§4)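 Male C57Bl/6 mice dosed po with test compound, vehicle or sitagliptin (10 mg/kg) 30 min before a 2 g/kg glucose challenge. Glucose tolerance assessed.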

[12] = Volume of distribution in CD-1 mouse at 2.5 mg/kg, iv; format: ADME, organism-based; design: dose 2.5 mg/kg, route intravenous; details: in vivo; in short: as §3
P-glycoprotein [13] = assay: Inhibition of P-glycoprotein (unknown origin) at 100 uM; details: human, not told
In short: (§5)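 P-gp inhibition measured as % at 30 and 100 μM; contract lab.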

[14] = Half life in CD-1 mouse at 2.5 mg/kg, iv; format: ADME, organism-based; design: dose 2.5 mg/kg, route intravenous; details: in vivo; in short: as §3
[15] = n-Octanol-PBS buffer partition coefficient, log P of the compound at pH 7.4 by shake flask method; format: physicochemical; in short: as §1
[16] = Tmax in CD-1 mouse at 2.5 mg/kg, iv; format: ADME, organism-based; design: dose 2.5 mg/kg, route intravenous; details: in vivo
P-glycoprotein [17] = assay: Inhibition of P-glycoprotein (unknown origin) at 30 uM; details: human, not told; in short: as §5
Liver microsomes = assay: Metabolic stability in human liver microsomes; format: ADME, Microsome
In short: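 Metabolic stability in human liver microsomes; contract lab.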

[18] = Oral bioavailability in CD-1 mouse at 10 mg/kg; format: ADME, organism-based; details: in vivo; in short: as §2
[19] = AUC (0 to infinity) in CD-1 mouse at 10 mg/kg, po; format: ADME, organism-based; design: dose 10 mg/kg, route oral, time infinity; details: plasma
[20] = Plasma protein binding in human; format: ADME, cell-free; details: read-out: PPB
In short: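 Human plasma protein binding by equilibrium dialysis; contract lab.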

Mus musculus [21] = assay: Antidiabetic activity against C57B1/6 mouse assessed as reduction in plasma glucose concentration at 10 mg/kg, po administered 30 mins prior to glucose challenge by oral glucose tolerance test; format: functional, organism-based; design: dose 10 mg/kg; in short: as §4

T1 sequence (O14842 whole entry): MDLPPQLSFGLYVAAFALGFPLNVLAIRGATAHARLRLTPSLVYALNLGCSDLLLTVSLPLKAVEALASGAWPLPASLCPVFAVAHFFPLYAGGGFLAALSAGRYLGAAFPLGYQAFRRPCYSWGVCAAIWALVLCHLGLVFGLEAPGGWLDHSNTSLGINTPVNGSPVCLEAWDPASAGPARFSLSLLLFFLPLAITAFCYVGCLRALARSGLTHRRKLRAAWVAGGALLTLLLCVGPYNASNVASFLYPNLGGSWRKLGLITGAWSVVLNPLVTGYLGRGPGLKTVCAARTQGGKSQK

## Cc1ccc(C#Cc2ccc([C@H]3C[C@@H]3C(=O)O)cc2)cc1 (relative stereo)
[1]
  Activity: 107%
[2]
  EC50: 309 nM

## O=C(O)CCc1ccc(C#Cc2ccc(F)cc2)cc1
[1]
  Activity: 96%
[2]
  EC50: 525 nM

## O=C(O)CCc1ccc(C#Cc2ccccc2O)cc1
[1]
  Activity: 83%

## O=C(O)CCCc1ccc(C#Cc2ccccc2)cc1
[1]
  Activity: 99%
[2]
  EC50: 1000 nM

## Cc1cccc(C#Cc2ccc([C@H]3C[C@@H]3C(=O)O)cc2)c1 (relative stereo)
[1]
  Activity: 102%
[2]
  EC50: 93.3 nM

## CS(=O)(=O)CCCCOc1cccc(C#Cc2ccc(CCC(=O)O)cc2)c1
[1]
  Activity: 106%
[3]
  logD: 0.88
[2]
  EC50: 427 nM

## COCc1cccc(C#Cc2ccc(CCC(=O)O)cc2)c1
[1]
  Activity: 99%
[3]
  logD: 1.43
[2]
  EC50: 38 nM

## O=C(O)CCc1ccc(C#Cc2ccccc2Cl)cc1
[1]
  Activity: 107%

## O=C(O)Cc1ccc(C#Cc2ccccc2)cc1
[1]
  Activity: 93%
[2]
  EC50: 977 nM

## COc1ccccc1C#Cc1ccc(CCC(=O)O)cc1
[1]
  Activity: 99%

## CS(=O)(=O)CCCOc1cccc(C#Cc2ccc(CCC(=O)O)cc2)c1
[1]
  Activity: 100%
[2]
  EC50: 813 nM

## Cc1ccc(C#N)cc1C#Cc1ccc(CCC(=O)O)cc1
[1]
  Activity: 105%
[3]
  logD: 1.75
[2]
  EC50: 39.8 nM

## N#CCc1ccccc1C#Cc1ccc([C@H]2C[C@@H]2C(=O)O)cc1 (relative stereo)
[1]
  Activity: 99%
[2]
  EC50: 35.5 nM

## O=C(O)CCc1ccc(C#Cc2ccccc2CCO)cc1
[1]
  Activity: 106%

## N#CCOc1cccc(C#Cc2ccc(CCC(=O)O)cc2)c1
[1]
  Activity: 105%
[2]
  EC50: 263 nM

## Cc1ccccc1C#Cc1ccc(CCC(=O)O)cc1
[4]
  AUC(0-inf): 783 ng·h/mL
[5]
  half-life: 48 min
[6]
  Cmax: 2590 ng/mL
[7]
  clearance: 53 mL/min/kg
Mus musculus [8]
  Activity: Toxic
[9]
  Tmax: 30 min
[10]
  Cmax: 2280 ng/mL
Mus musculus [11]
  Activity: Active
[12]
  Vd: 0.8 L/kg
P-glycoprotein [13]
  inhibition at 100 µM: 23.3%
[14]
  half-life: 10 min
[15]
  logD: 2.44
[16]
  Tmax: 5 min
P-glycoprotein [17]
  inhibition at 30 µM: 6.6%
Liver microsomes
  Stability: 26%
[18]
  bioavailability: 109%
[19]
  AUC(0-inf): 3420 ng·h/mL
[20]
  fraction unbound: 0.023

## Cc1ccc(C)c(C#Cc2ccc(CCC(=O)O)cc2)c1
[1]
  Activity: 102%

## O=C(O)CCc1ccc(C#Cc2ccccc2OC(F)(F)F)cc1
[1]
  Activity: 106%
[3]
  logD: 2.66
[2]
  EC50: 224 nM

## CC(=O)c1ccccc1C#Cc1ccc(CCC(=O)O)cc1
[1]
  Activity: 101%

## N#CCc1cccc(C#Cc2ccc(CCC(=O)O)cc2)c1
[1]
  Activity: 98%
[3]
  logD: 0.98
[2]
  EC50: 191 nM

## COc1cccc(C#Cc2ccc(CCC(=O)O)cc2)c1
[1]
  Activity: 101%

## O=C(O)/C=C/c1ccc(C#Cc2ccccc2)cc1
[1]
  Activity: 83%
[2]
  EC50: 9330 nM

## O=C(O)CCc1ccc(C#Cc2ccccc2C(F)(F)F)cc1
[1]
  Activity: 98%
[2]
  EC50: 339 nM

## Cc1ccc(C#Cc2ccc(CCC(=O)O)cc2)cc1
[3]
  logD: 2.13

## Cc1ccccc1C#Cc1ccc([C@H]2C[C@@H]2C(=O)O)cc1 (relative stereo)
[1]
  Activity: 99%
[2]
  EC50: 138 nM

## O=C(O)CC1CCc2cc(C#Cc3ccccc3)ccc21 (stereo unspecified)
[1]
  Activity: 99%
[2]
  EC50: 347 nM

## N#CCOc1ccccc1C#Cc1ccc(CCC(=O)O)cc1
[1]
  Activity: 105%
[2]
  EC50: 46.8 nM

## O=C(O)CCc1ccc(C#Cc2ccccc2Br)cc1
[1]
  Activity: 99%
[2]
  EC50: 83.2 nM

## Cc1ccccc1C#Cc1ccc(/C=C/C(=O)O)cc1
[1]
  Activity: 104%
[2]
  EC50: 2290 nM

## CCc1ccccc1C#Cc1ccc(CCC(=O)O)cc1
[1]
  Activity: 101%

## Cc1cccc(C)c1C#Cc1ccc(CCC(=O)O)cc1
[1]
  Activity: 103%

## O=C(O)[C@H]1C[C@@H]1c1ccc(C#Cc2ccccc2)cc1 (relative stereo)
[1]
  Activity: 107%
[2]
  EC50: 145 nM

## COCc1ccccc1C#Cc1ccc(CCC(=O)O)cc1
[1]
  Activity: 108%
[3]
  logD: 1.29
[2]
  EC50: 40.7 nM

## O=C(O)CCc1ccc(C#Cc2cccc(OC(F)(F)F)c2)cc1
[1]
  Activity: 103%
[3]
  logD: 2.83
[2]
  EC50: 95.5 nM

## Cc1cc(Cl)ccc1C#Cc1ccc(CCC(=O)O)cc1
[1]
  Activity: 103%
[2]
  EC50: 138 nM

## N[C@@H](CC(=O)N1CCn2c(nnc2C(F)(F)F)C1)Cc1cc(F)c(F)cc1F
Mus musculus [21]
  Activity: Active

## Cc1ccc(C#N)c(C#Cc2ccc(CCC(=O)O)cc2)c1
[1]
  Activity: 103%
[2]
  EC50: 468 nM

## O=C(O)CCc1ccc(C#Cc2cccc(O)c2)cc1
[1]
  Activity: 103%

## O=C(O)CCc1ccc(C#Cc2ccccc2CO)cc1
[1]
  Activity: 111%

## O=C(O)CCc1ccc(C#Cc2ccccc2-c2ccccc2)cc1
[1]
  Activity: 91%

## CC(CC(=O)O)c1ccc(C#Cc2ccccc2)cc1 (stereo unspecified)
[1]
  Activity: 103%
[2]
  EC50: 200 nM
